ChEMBL document CHEMBL1255409, “In vitro activity of ceftaroline against 623 diverse strains of anaerobic bacteria” (2010)

What was measured:
Assay type in all cases: functional
[1] = tested on: Bacteroides thetaiotaomicron; assay: Antimicrobial activity against Bacteroides thetaiotaomicron under anaerobic conditions after 44 hrs by CLSI-M11-47 protocol based agar dilution method
Procedure, shortened: (§1)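 Reference agar dilution per CLSI M11-A7 with plates made on test day. Clinical isolates were stored at −70°C in 20% skim milk, subcultured twice, and 48-h cell paste was suspended in brucella broth to 0.5 McFarland. About 10^5 CFU/spot was applied with a Steers replicator. Plates were incubated 44 h at 37°C anaerobically. MIC was the lowest concentration giving complete inhibition or marked growth reduction versus the drug-free control.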

[2] = tested on: Bacteroides caccae; assay: Antimicrobial activity against Bacteroides caccae under anaerobic conditions after 44 hrs by CLSI-M11-47 protocol based agar dilution method; procedure, shortened: as §1
[3] = tested on: Bacteroides uniformis; assay: Antimicrobial activity against Bacteroides uniformis under anaerobic conditions after 44 hrs by CLSI-M11-47 protocol based agar dilution method; procedure, shortened: as §1
[4] = tested on: Prevotella bivia; assay: Antimicrobial activity against Prevotella bivia under anaerobic conditions after 44 hrs by CLSI-M11-47 protocol based agar dilution method
Procedure, shortened: (§2)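 Clinical isolates were stored at −70°C in 20% skim milk and identified phenotypically or by partial 16S rRNA sequencing. Each strain was subcultured twice from frozen stock. Cell paste from 48-h cultures was suspended in brucella broth to a 0.5 McFarland standard. About 10^5 CFU per spot were applied by Steers replicator to agar dilution plates prepared on the day of testing. Plates were incubated 44 h at 37°C in an anaerobic chamber. MIC was taken as the lowest concentration giving complete inhibition or marked reduction of growth versus the drug-free control.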

[5] = tested on: Prevotella nanceiensis; assay: Antimicrobial activity against Prevotella nanceiensis under anaerobic conditions after 44 hrs by CLSI-M11-47 protocol based agar dilution method; settings: Hoylesella nanceiensis; procedure, shortened: as §2
[6] = tested on: Porphyromonas somerae; assay: Antimicrobial activity against Porphyromonas somerae under anaerobic conditions after 44 hrs by CLSI-M11-47 protocol based agar dilution method; procedure, shortened: as §2
[7] = tested on: Fusobacterium mortiferum; assay: Antimicrobial activity against Fusobacterium mortiferum under anaerobic conditions after 44 hrs by CLSI-M11-47 protocol based agar dilution method; procedure, shortened: as §1
[8] = tested on: Fusobacterium varium; assay: Antimicrobial activity against Fusobacterium varium under anaerobic conditions after 44 hrs by CLSI-M11-47 protocol based agar dilution method; procedure, shortened: as §2
[9] = tested on: Veillonella; assay: Antimicrobial activity against Veillonella spp. under anaerobic conditions after 44 hrs by CLSI-M11-47 protocol based agar dilution method; procedure, shortened: as §2
[10] = tested on: Finegoldia magna; assay: Antimicrobial activity against Finegoldia magna under anaerobic conditions after 44 hrs by CLSI-M11-47 protocol based agar dilution method; procedure, shortened: as §1
[11] = tested on: Parvimonas micra; assay: Antimicrobial activity against Parvimonas micra under anaerobic conditions after 44 hrs by CLSI-M11-47 protocol based agar dilution method; procedure, shortened: as §2
[12] = tested on: Peptoniphilus asaccharolyticus; assay: Antimicrobial activity against Peptoniphilus asaccharolyticus under anaerobic conditions after 44 hrs by CLSI-M11-47 protocol based agar dilution method; procedure, shortened: as §2
[13] = tested on: Anaerococcus octavius; assay: Antimicrobial activity against Anaerococcus octavius under anaerobic conditions after 44 hrs by CLSI-M11-47 protocol based agar dilution method; procedure, shortened: as §1
[14] = tested on: Anaerococcus vaginalis; assay: Antimicrobial activity against Anaerococcus vaginalis under anaerobic conditions after 44 hrs by CLSI-M11-47 protocol based agar dilution method; procedure, shortened: as §1
[15] = tested on: Peptoniphilus lacrimalis; assay: Antimicrobial activity against Peptoniphilus lacrimalis under anaerobic conditions after 44 hrs by CLSI-M11-47 protocol based agar dilution method; procedure, shortened: as §2
[16] = tested on: Actinomyces israelii; assay: Antimicrobial activity against Actinomyces israelii under anaerobic conditions after 44 hrs by CLSI-M11-47 protocol based agar dilution method; procedure, shortened: as §1
[17] = tested on: Propionibacterium avidum; assay: Antimicrobial activity against Propionibacterium avidum under anaerobic conditions after 44 hrs by CLSI-M11-47 protocol based agar dilution method; settings: Cutibacterium avidum; procedure, shortened: as §2
[18] = tested on: Eggerthella lenta; assay: Antimicrobial activity against Eggerthella lenta under anaerobic conditions after 44 hrs by CLSI-M11-47 protocol based agar dilution method; procedure, shortened: as §1
[19] = tested on: Eubacterium cylindroides; assay: Antimicrobial activity against Eubacterium cylindroides under anaerobic conditions after 44 hrs by CLSI-M11-47 protocol based agar dilution method; settings: Faecalitalea cylindroides; procedure, shortened: as §1
[20] = tested on: Eubacterium saburreum; assay: Antimicrobial activity against Eubacterium saburreum under anaerobic conditions after 44 hrs by CLSI-M11-47 protocol based agar dilution method; settings: Lachnoanaerobaculum saburreum; procedure, shortened: as §1
[21] = tested on: Solobacterium moorei; assay: Antimicrobial activity against Solobacterium moorei under anaerobic conditions after 44 hrs by CLSI-M11-47 protocol based agar dilution method; procedure, shortened: as §2
[22] = tested on: Lacticaseibacillus casei; assay: Antimicrobial activity against Lactobacillus casei under anaerobic conditions after 44 hrs by CLSI-M11-47 protocol based agar dilution method; procedure, shortened: as §2
[23] = tested on: Lacticaseibacillus rhamnosus; assay: Antimicrobial activity against Lactobacillus rhamnosus under anaerobic conditions after 44 hrs by CLSI-M11-47 protocol based agar dilution method; procedure, shortened: as §2
[24] = tested on: Thomasclavelia ramosa; assay: Antimicrobial activity against Clostridium ramosum under anaerobic conditions after 44 hrs by CLSI-M11-47 protocol based agar dilution method; procedure, shortened: as §1
[25] = tested on: [Clostridium] innocuum; assay: Antimicrobial activity against Clostridium […] under anaerobic conditions after 44 hrs by CLSI-M11-47 protocol based agar dilution method; procedure, shortened: as §1
[26] = tested on: Clostridium aldenense; assay: Antimicrobial activity against Clostridium aldenense under anaerobic conditions after 44 hrs by CLSI-M11-47 protocol based agar dilution method; settings: Enterocloster aldenensis; procedure, shortened: as §1
[27] = tested on: Clostridium bolteae; assay: Antimicrobial activity against Clostridium bolteae under anaerobic conditions after 44 hrs by CLSI-M11-47 protocol based agar dilution method; settings: Enterocloster bolteae; procedure, shortened: as §1
[28] = tested on: Clostridium citroniae; assay: Antimicrobial activity against Clostridium citroniae under anaerobic conditions after 44 hrs by CLSI-M11-47 protocol based agar dilution method; settings: Enterocloster citroniae; procedure, shortened: as §1
[29] = tested on: Clostridium hathewayi; assay: Antimicrobial activity against Clostridium hathewayi under anaerobic conditions after 44 hrs by CLSI-M11-47 protocol based agar dilution method; settings: Hungatella hathewayi; procedure, shortened: as §1
[30] = tested on: Paraclostridium bifermentans; assay: Antimicrobial activity against Clostridium bifermentans under anaerobic conditions after 44 hrs by CLSI-M11-47 protocol based agar dilution method; procedure, shortened: as §1
[31] = tested on: Clostridium hylemonae; assay: Antimicrobial activity against Clostridium hylemonae under anaerobic conditions after 44 hrs by CLSI-M11-47 protocol based agar dilution method; procedure, shortened: as §1
[32] = tested on: Eubacterium limosum; assay: Antimicrobial activity against Eubacterium limosum under anaerobic conditions after 44 hrs by CLSI-M11-47 protocol based agar dilution method; procedure, shortened: as §1

CCO/N=C(\C(=O)N[C@@H]1C(=O)N2C(C(=O)[O-])=C(Sc3nc(-c4cc[n+](C)cc4)cs3)CS[C@H]12)c1nsc(NP(=O)(O)O)n1 [CEFTAROLINE FOSAMIL]
0.125 µg/mL: MIC50 [9] | MIC50 [19] | MIC50 [20] | MIC50 [21] | MIC50 [32]
32 µg/mL: MIC90 [5] | MIC90 [7]
0.015 µg/mL: MIC50 [6] | MIC50 [16]
0.5 µg/mL: MIC90 [8] | MIC90 [9] | MIC90 [10] | MIC50 [22] | MIC50 [23] | MIC50 [30] | MIC50 [31]
0.06 µg/mL: MIC50 [11] | MIC50 [12] | MIC50 [13] | MIC50 [14] | MIC50 [15]
64 µg/mL: MIC50 [1] | MIC50 [2] | MIC50 [3] | MIC90 [4]
16 µg/mL: MIC90 [18] | MIC90 [30] | MIC90 [31]
0.25 µg/mL: MIC50 [8] | MIC50 [10] | MIC90 [11] | MIC90 [12] | MIC90 [16] | MIC50 [17] | MIC90 [17] | MIC90 [19] | MIC90 [20] | MIC90 [21] | MIC90 [32]
2 µg/mL: MIC50 [4] | MIC50 [5] | MIC90 [25] | MIC90 [26] | MIC90 [27] | MIC90 [28] | MIC90 [29]
> 16 µg/mL: MIC90 [6]
8 µg/mL: MIC50 [7] | MIC50 [18]
1 µg/mL: MIC90 [13] | MIC90 [14] | MIC90 [15] | MIC90 [22] | MIC90 [23] | MIC50 [24] | MIC90 [24] | MIC50 [25] | MIC50 [26] | MIC50 [27] | MIC50 [28] | MIC50 [29]
> 64 µg/mL: MIC90 [1] | MIC90 [2] | MIC90 [3]

CO/N=C(\C(=O)N[C@@H]1C(=O)N2C(C(=O)O)=C(CSc3nc(=O)c(O)nn3C)CS[C@H]12)c1csc(N)n1 [CEFTRIAXONE]
> 64 µg/mL: MIC50 [1] | MIC90 [1] | MIC50 [2] | MIC90 [2] | MIC50 [3] | MIC90 [3] | MIC90 [4] | MIC50 [7] | MIC90 [7] | MIC50 [18] | MIC90 [18]
16 µg/mL: MIC90 [13] | MIC90 [14] | MIC90 [15] | MIC90 [25]
8 µg/mL: MIC90 [5] | MIC90 [8] | MIC90 [9] | MIC90 [10] | MIC50 [25]
1 µg/mL: MIC50 [5] | MIC50 [8] | MIC90 [11]
64 µg/mL: MIC90 [6] | MIC90 [22] | MIC90 [23] | MIC90 [30] | MIC90 [31]
4 µg/mL: MIC50 [9] | MIC50 [10] | MIC50 [26] | MIC50 [27] | MIC50 [28] | MIC50 [29]
0.125 µg/mL: MIC50 [12] | MIC50 [16]
0.25 µg/mL: MIC90 [12] | MIC50 [13] | MIC50 [14] | MIC50 [15] | MIC50 [17] | MIC50 [24]
32 µg/mL: MIC50 [22] | MIC50 [23] | MIC90 [26] | MIC90 [27] | MIC90 [28] | MIC90 [29]
0.015 µg/mL: MIC50 [6]
2 µg/mL: MIC50 [4] | MIC90 [19] | MIC90 [20] | MIC90 [21] | MIC50 [30] | MIC50 [31] | MIC90 [32]
0.5 µg/mL: MIC50 [11] | MIC90 [16] | MIC90 [17] | MIC50 [19] | MIC50 [20] | MIC50 [21] | MIC90 [24] | MIC50 [32]
